In ChEMBL document CHEMBL1126276, “Synthesis and antimalarial properties of 1-imino derivatives of 7-chloro-3-substituted-3,4-dihydro-1,9(2H,10H)-acridinediones and related structures” (J Med Chem, 1992):
Values joined by “and” are separate entries in the source; they are usually repeats but may differ in a detail not shown here. Equal values may be shown once.

Legend:
Assay type in all cases: functional
Plasmodium berghei [1] = test: Antimalarial activity in Plasmodium berghei infected mice (Mus musculus) after 160 mg/kg subcutaneous dose
Procedure, shortened: (§1)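 […] in mice infected with a normal drug-sensitive P. berghei strain. Compound dissolved or suspended in sesame or peanut oil, given as a single subcutaneous dose 72 h postinfection.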

Plasmodium berghei [2] = test: Antimalarial activity Plasmodium berghei infected mice (Mus musculus) after 640 mg/kg subcutaneous dose; procedure, shortened: as §1
Plasmodium berghei [3] = test: Antimalarial activity in Plasmodium berghei infected mice (Mus musculus) after 40 mg/kg subcutaneous dose; procedure, shortened: as §1
Plasmodium berghei [4] = test: Antimalarial activity in Plasmodium berghei infected mice (Mus musculus) after subcutaneous 160 mg/kg dose
Procedure, shortened: (§2)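 Normal drug-sensitive P. berghei strain in mice. Compound dissolved or suspended in sesame or peanut oil, given parenterally as a single subcutaneous dose 72 h postinfection.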

Plasmodium berghei [5] = test: Antimalarial activity in Plasmodium berghei infected mice (Mus musculus) after subcutaneous 320 mg/kg dose; procedure, shortened: as §2
Plasmodium berghei [6] = test: Antimalarial activity in Plasmodium berghei infected mice (Mus musculus) after subcutaneous 640 mg/kg dose; procedure, shortened: as §2
Plasmodium berghei [7] = test: Antimalarial activity in Plasmodium berghei infected mice (Mus musculus) after 80 mg/kg subcutaneous dose; procedure, shortened: as §1
Plasmodium berghei [8] = test: Antimalarial activity in Plasmodium berghei infected mice (Mus musculus) after 20 mg/kg subcutaneous dose; procedure, shortened: as §1

| SMILES | Delta mean survival time (Plasmodium berghei [1]) | Delta mean survival time (Plasmodium berghei [2]) | Delta mean survival time (Plasmodium berghei [3]) | No. of cured mice (Plasmodium berghei [4]) | No. of cured mice (Plasmodium berghei [5]) | No. of cured mice (Plasmodium berghei [6]) | Delta mean survival time (Plasmodium berghei [7]) | Delta mean survival time (Plasmodium berghei [8]) | Delta mean survival time (Plasmodium berghei [7]; 80 mg/kg) |
| --- | --- | --- | --- | --- | --- | --- | --- | --- | --- |
| O=C1CC(c2ccc(C(F)(F)F)cc2)Cc2nc3ccc(I)cc3c(O)c21 (centres undefined) | 0.4 | 0.4 | 0.2 | – | – | – | – | – | – |
| COc1cc(C2C/C(=N\CCCN3CCCC3)c3c(n(O)c4ccc(Cl)cc4c3=O)C2)cc(OC)c1OC (centres undefined) | 0.6 | 6.4 | 0.2 | – | – | – | – | – | – |
| CC(C)C1CC(=O)c2c(n(C)c3ccccc3c2=O)C1 (centres undefined) | 0.2 | 0.5 | -0.2 | – | – | – | – | – | – |
| CCN(CC)CCOc1ccc(C2CC(=O)c3c(n([O-])c4ccc(Cl)cc4c3=O)C2)cc1.[Na+] (centres undefined) | 1.5 | 5.3 | – | – | – | – | – | – | – |
| CCCCCCC/N=C1\CC(c2cccc(C(F)(F)F)c2)Cc2c1c(=O)c1cc(Cl)ccc1n2O (centres undefined) | 5 | – | – | 3 | 5 | 5 | 2.8 | – | – |
| CN(C)CCC/N=C1\CC(c2ccc(C(F)(F)F)cc2)Cc2nc3cccc(Cl)c3c(O)c21 (centres undefined) | 24.9 | – | 7.7 | 4 | – | 5 | – | – | – |
| CN1CCN(CCC/N=C2\CC(c3ccc(Cl)c(Cl)c3)Cc3c2c(=O)c2cc(Cl)ccc2n3O)CC1 (centres undefined) | – | – | 7.4 | 5 | 5 | 5 | – | – | – |
| CC1(C)CC(=O)c2c(nc3ccccc3c2O)C1 | 5.6 | – | 3.8 | 2 | – | 5 | – | – | – |
| O=C1CC(c2cccc(C(F)(F)F)c2)Cc2c1c(=O)c1cc(Cl)ccc1n2O (centres undefined) | 13.4 | – | 8.8 | 3 | 5 | 5 | 12.1 | 6 | – |
| O=C1CC(c2ccc(C(F)(F)F)cc2)Cc2nc3ccc(C(F)(F)F)cc3c(O)c21 (centres undefined) | 0.1 | -0.1 | 0.1 | – | – | – | – | – | – |
| CCc1ccc2nc3c(c(O)c2c1)C(=O)CC(c1ccc(C(F)(F)F)cc1)C3 (centres undefined) | 0.4 | 0.2 | 0 | – | – | – | – | – | – |
| COc1ccccc1C1CC(=O)c2c(nc3ccc(Cl)cc3c2O)C1 (centres undefined) | 0.7 | – | 8.3 | 4 | – | 5 | – | – | – |
| CC1(C)CC(=O)c2c(nc3ccc(Cl)cc3c2O)C1 | – | – | – | – | 3 | 4 | – | – | – |
| CCC1C(=O)c2c(nc3ccc(Cl)cc3c2O)CC1c1ccc(C(F)(F)F)cc1 (centres undefined) | 1.2 | 1.6 | 0.6 | – | – | – | – | – | – |
| O=C1CC(c2ccc(C(F)(F)F)cc2)Cc2nc3ccccc3c(O)c21 (centres undefined) | 10.8 | – | 4.6 | 4 | 5 | 5 | 8.2 | 2.7 | – |
| CN(C)CCC/N=C1\CC(c2ccc(C(F)(F)F)cc2)Cc2nc3c(Cl)cc(Cl)cc3c(O)c21 (centres undefined) | 8 | – | 6.3 | 4 | 5 | 5 | 8.2 | – | – |
| O=C1CC(c2ccc(C(F)(F)F)cc2)Cc2nc3ccc(F)cc3c(O)c21 (centres undefined) | 8.9 | – | 7.1 | – | – | 5 | – | – | – |
| CN(C)CCC/N=C1\CC(c2ccc(C3CCCCC3)cc2)Cc2c1c(=O)c1cc(Cl)ccc1n2O (centres undefined) | 9.4 | – | 5 | 3 | – | 5 | – | – | – |
| O=C1CC(c2ccc(Cl)c(Cl)c2)Cc2c1c(=O)c1c(Cl)c(Cl)ccc1n2O (centres undefined) | 0.1 | 0.3 | – | – | – | – | – | – | – |
| CCCCCCn1c2c(c(=O)c3cc(Cl)ccc31)C(=O)CC(c1ccc(C(F)(F)F)cc1)C2 (centres undefined) | 0 | 0.1 | 0.1 | – | – | – | – | – | – |
| O=C1CC(c2ccc(C3CCCCC3)cc2)Cc2nc3ccc(Cl)cc3c(O)c21 (centres undefined) | 0.2 | 1.6 | 0.2 | – | – | – | – | – | – |
| CCCC/N=C1\CC(c2ccc(Cl)c(Cl)c2)Cc2c1c(=O)c1cc(Cl)ccc1n2O (centres undefined) | – | – | 6.1 | 3 | 5 | 5 | – | 2.5 | 9.9 and 8.3 |
| O=C1CC(c2ccc(C(F)(F)F)cc2)Cc2nc3cc(Cl)ccc3c(O)c21 (centres undefined) | 0.2 | 0.4 | -0.4 | – | – | – | – | – | – |

| SMILES | Delta mean survival time (Plasmodium berghei [1]) | Delta mean survival time (Plasmodium berghei [2]) | Delta mean survival time (Plasmodium berghei [3]) | No. of cured mice (Plasmodium berghei [4]) | No. of cured mice (Plasmodium berghei [5]) | No. of cured mice (Plasmodium berghei [6]) | Delta mean survival time (Plasmodium berghei [7]) | Delta mean survival time (Plasmodium berghei [8]) | Delta mean survival time (Plasmodium berghei [7]; 80 mg/kg) |
| --- | --- | --- | --- | --- | --- | --- | --- | --- | --- |
| CN(C)CCC/N=C1\CC(c2ccccc2Cl)Cc2nc3ccc(Cl)cc3c(O)c21 (centres undefined) | 11.3 | – | 5.6 | 2 | 5 | 5 | 6.3 | – | – |
| Cn1c2c(c(=O)c3cc(Cl)ccc31)C(=O)CC(c1ccc(Cl)c(Cl)c1)C2 (centres undefined) | 0.6 | 0.2 | 0 | – | – | – | – | – | – |
| O=C1CC(c2ccc(Cl)cc2Cl)Cc2nc3c(Cl)ccc(Cl)c3c(O)c21 (centres undefined) | 0.3 | -0.1 | 0.1 | – | – | – | – | – | – |
| CSc1ccc(C2CC(=O)c3c(nc4ccc(Cl)cc4c3O)C2)cc1 (centres undefined) | 8.6 | 12.4 | 4.4 | – | – | – | – | – | – |
| O=C1CC(c2ccc(C(F)(F)F)cc2)Cc2nc3c(Cl)cc(Cl)cc3c(O)c21 (centres undefined) | 0.4 | 0 | -0.2 | – | – | – | – | – | – |
| CN(C)CCC/N=C1\CC(c2cccc(C(F)(F)F)c2)Cc2c1c(=O)c1cc(Cl)ccc1n2O (centres undefined) | 12.4 | – | 6.9 | 4 | 5 | 5 | 9.6 | 4.8 | – |
| CN(C)CCCCCCC/N=C1\CC(c2ccc(Cl)c(Cl)c2)Cc2c1c(=O)c1cc(Cl)ccc1n2O (centres undefined) | – | – | 6.5 | 5 | 5 | 5 | 11.3 | – | – |
| O=c1c2c(n(O)c3ccc(Cl)cc13)CC(c1ccc(Cl)c(Cl)c1)C/C2=N\CCCN1CCCCC1 (centres undefined) | 8.7 | – | 5.9 | 4 | 5 | 5 | 9.2 | – | – |
| O=C1CC(c2ccc(C(F)(F)F)cc2)Cc2nc3c(Br)cc(Br)cc3c(O)c21 (centres undefined) | 0.2 | 0 | 0.6 | – | – | – | – | – | – |
| CN(C)CCC/N=C1\CC(C)(C)Cc2c1c(=O)c1cc(Cl)ccc1n2O | 0.4 | 2.8 | 0.2 | – | – | – | – | – | – |
| CN(C)CCC/N=C1\CC(c2ccncc2)Cc2c1c(=O)c1cc(Cl)ccc1n2O (centres undefined) | 0 | 1.4 | 0 | – | – | – | – | – | – |
| CCN(CC)CCC/N=C1\CC(c2cc(OC)c(OC)c(OC)c2)Cc2c1c(=O)c1cc(Cl)ccc1n2O (centres undefined) | 0.7 | 6.1 | 0.4 | – | – | – | – | – | – |
| O=C1CC(c2ccncc2)Cc2nc3ccc(Cl)cc3c(O)c21 (centres undefined) | 0.8 | 2.2 | 0.2 | – | – | – | – | – | – |
| O=C1CC(c2ccc(Cl)cc2Cl)Cc2nc3cc(Cl)ccc3c(O)c21 (centres undefined) | 0.1 | 1.3 | -0.1 | – | – | – | – | – | – |
| CCCC/N=C1\CC(c2ccc(C(F)(F)F)cc2)Cc2nc3ccc(Cl)cc3c(O)c21 (centres undefined) | 10.1 | – | 6 | 1 | – | 5 | – | – | – |
| O=C1CC(c2ccc(Cl)c(Cl)c2)Cc2c1c(=O)c1cc(Cl)ccc1n2O (centres undefined) | 11 | – | 5 | 2 | 5 | 5 | 10.8 | 3.2 | – |
| CN(C)CCC/N=C1\CC(c2ccc(C(F)(F)F)cc2)Cc2nc3ccc(C(F)(F)F)cc3c(O)c21 (centres undefined) | 7.1 | – | 3.1 | – | – | 5 | – | – | – |
| COc1ccc2nc3c(c(O)c2c1)/C(=N/CCCN(C)C)CC(c1ccc(C(F)(F)F)cc1)C3 (centres undefined) | 8.7 | – | 5.5 | 2 | 5 | 5 | 6.1 | 0.7 | – |
| O=C1CC(c2ccc(C(F)(F)F)cc2)Cc2nc3cccc(Cl)c3c(O)c21 (centres undefined) | – | – | 8.7 | 5 | – | 5 | – | – | – |
| CN(C)CCC/N=C1\CC(c2ccc(C(F)(F)F)cc2)Cc2nc3c(Br)cc(Br)cc3c(O)c21 (centres undefined) | 0.2 | 0.4 | 0.2 | – | – | – | – | – | – |
| CCCCn1c2c(c(=O)c3cc(Cl)ccc31)C(=O)CC(c1ccc(C(F)(F)F)cc1)C2 (centres undefined) | -0.2 | 0.4 | -0.2 | – | – | – | – | – | – |
| CCN(CC)CC(C)(C)C/N=C1\CC(c2cc(OC)c(OC)c(OC)c2)Cc2c1c(=O)c1cc(Cl)ccc1n2O (centres undefined) | 0.7 | 4.7 | 0.5 | – | – | – | – | – | – |
